Experimental data published in ChEMBL document CHEMBL1146622, “Synthesis and biological evaluation of a novel phenyl substituted sydnone series as potential antitumor agents” (2003).

Columns and labels:
Assay type in all cases: functional, Homo sapiens
[1] = tested on: NCI-H460; assay: In vitro antitumor activity determined against NCI-H460 cells expressed as percent of growth of the treated cells compared to untreated cells; set-up: concentration or dose not given beside the values
In short: (§1)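 NCI 3-cell-line prescreen (MCF7 breast, NCI-H460 lung, SF-268 CNS). Cells inoculated and incubated in microtiter plates, then exposed to test agent at a single concentration for 48 h. Alamar blue end-point read-out. Value is percent growth of treated cells relative to untreated cells.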

[2] = tested on: SF-268; assay: In vitro antitumor activity determined against SF-268 cells expressed as percent of growth of the treated cells compared to untreated cells; set-up: concentration or dose not given beside the values; in short: as §1
[3] = tested on: MCF7S; assay: In vitro antitumor activity determined against MCF-7 cells (breast) expressed as percent of growth of the treated cells compared to untreated cells; in short: as §1
[4] = tested on: MCF7S; assay: In vitro antitumor activity determined against MCF-7 cells expressed as percent of growth of the treated cells compared to untreated cells; set-up: concentration or dose not given beside the values; in short: as §1

Row | SMILES | Cell growth [1] [%] | Cell growth [2] [%] | Cell growth [3] [%] | Cell growth [4] [%]
1 | O=[N+]([O-])c1cc(-[n+]2cc([O-])on2)ccc1Cl | 91 | 9 | 44 | 
2 | O=[N+]([O-])c1cc(-[n+]2cc([O-])on2)ccc1N1CCC1 | 95 | 95 |  | 75
3 | O=[N+]([O-])c1cc(-[n+]2cc([O-])on2)ccc1N1Cc2ccccc2C1 | 76 | 95 |  | 75
4 | CCN(CC)c1ccc(-[n+]2cc([O-])on2)cc1[N+](=O)[O-] | 92 | 95 |  | 85
5 | O=[N+]([O-])c1cc(-[n+]2cc([O-])on2)ccc1F | 0 | 0 |  | 0
6 | O=[N+]([O-])c1cc(-[n+]2cc([O-])on2)ccc1N1CCc2ccccc21 | 87 | 96 |  | 82
